Measurements: ChEMBL document CHEMBL1122621, “Antihypertensive activities of phenyl aminoethyl sulfides, a class of synthetic substrates for dopamine beta-hydroxylase” (J Med Chem, 1984)

B1: Dopamine beta-hydroxylase (Bos taurus), P15101 (protein)
chain: MQVPSPSVREAASMYGTAVAVFLVILVAALQGSAPAESPFPFHIPLDPEGTLELSWNISYAQETIYFQLLVRELKAGVLFGMSDRGELENADLVVLWTDRDGAYFGDAWSDQKGQVHLDSQQDYQLLRAQRTPEGLYLLFKRPFGTCDPNDYLIEDGTVHLVYGFLEEPLRSLESINTSGLHTGLQRVQLLKPSIPKPALPADTRTMEIRAPDVLIPGQQTTYWCYVTELPDGFPRHHIVMYEPIVTEGNEALVHHMEVFQCAAEFETIPHFSGPCDSKMKPQRLNFCRHVLAAWALGAKAFYYPEEAGLAFGGPGSSRFLRLEVHYHNPLVITGRRDSSGIRLYYTAALRRFDAGIMELGLAYTPVMAIPPQETAFVLTGYCTDKCTQLALPASGIHIFASQLHTHLTGRKVVTVLARDGRETEIVNRDNHYSPHFQEIRMLKKVVSVQPGDVLITSCTYNTEDRRLATVGGFGILEEMCVNYVHYYPQTQLELCKSAVDPGFLHKYFRLVNRFNSEEVCTCPQASVPEQFASVPWNSFNREVLKALYGFAPISMHCNRSSAVRFQGEWNRQPLPEIVSRLEEPTPHCPASQAQSPAGPTVLNISGGKG

Key:
[1] = biological target: T1, Dopamine beta-hydroxylase (Bos taurus) (UniProt P15101); assay: Compound was evaluated as substrate for Dopamine beta hydroxylase (DBH) from bovine adrenals and the enzymatic kinetic constant was reported as Kcat
T1 sequence (whole entry): B1 chain

Monoamine oxidase [2] = biological target: T2, Monoamine oxidase (Bos taurus, UniProt P56560+P21398); assay: Compound was evaluated as substrate for monoamine oxidase (MAO) from bovine […] and the enzymatic kinetic constant was reported as Kcat; format: protein assay; settings: cattle
T2 sequence (P56560 whole entry): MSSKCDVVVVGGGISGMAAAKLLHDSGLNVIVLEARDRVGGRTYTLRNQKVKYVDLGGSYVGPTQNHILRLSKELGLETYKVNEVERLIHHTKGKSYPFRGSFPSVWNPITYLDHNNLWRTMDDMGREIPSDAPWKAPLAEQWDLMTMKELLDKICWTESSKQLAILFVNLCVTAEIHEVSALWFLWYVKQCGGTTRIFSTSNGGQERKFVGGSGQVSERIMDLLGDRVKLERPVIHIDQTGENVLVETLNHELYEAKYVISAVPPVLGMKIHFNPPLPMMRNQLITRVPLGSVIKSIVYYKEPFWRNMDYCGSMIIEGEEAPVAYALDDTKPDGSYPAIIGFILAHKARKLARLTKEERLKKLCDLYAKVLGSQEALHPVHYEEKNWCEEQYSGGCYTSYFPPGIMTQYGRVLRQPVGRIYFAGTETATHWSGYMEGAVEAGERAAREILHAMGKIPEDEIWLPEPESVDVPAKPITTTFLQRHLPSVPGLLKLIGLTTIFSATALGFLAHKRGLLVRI
T2 sequence (P21398 whole entry): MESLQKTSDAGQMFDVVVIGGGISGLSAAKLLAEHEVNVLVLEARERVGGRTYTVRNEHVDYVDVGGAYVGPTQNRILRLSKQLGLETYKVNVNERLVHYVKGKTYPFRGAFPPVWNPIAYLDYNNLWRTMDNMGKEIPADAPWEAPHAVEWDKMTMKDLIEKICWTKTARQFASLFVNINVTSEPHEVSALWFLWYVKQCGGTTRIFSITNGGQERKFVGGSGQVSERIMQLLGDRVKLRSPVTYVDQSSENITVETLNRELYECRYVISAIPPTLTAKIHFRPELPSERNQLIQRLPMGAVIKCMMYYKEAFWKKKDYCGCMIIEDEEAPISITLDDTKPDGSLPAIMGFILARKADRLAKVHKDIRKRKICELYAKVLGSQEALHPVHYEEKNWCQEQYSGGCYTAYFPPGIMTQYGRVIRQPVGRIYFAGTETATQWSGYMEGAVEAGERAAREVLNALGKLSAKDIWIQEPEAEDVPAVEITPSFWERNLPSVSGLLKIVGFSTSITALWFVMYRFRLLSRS
How it was run: (§1)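 Bovine MAO, a mixed A/B isozyme preparation, commercial. Oxygen monitor assay in 0.1 M potassium phosphate pH 7.2, air-saturated, 37 °C. kcat and Km from computer fit to hyperbolic Michaelis-Menten equation. kcat based on total protein, assuming MW 290 000.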

monoamine oxidase (MAO) = biological target: T3, monoamine oxidase (MAO) (Bos taurus, UniProt P21398+P56560); assay: Compound was evaluated as substrate for monoamine oxidase (MAO) from bovine […] and the enzymatic kinetic constant was reported as Km; format: protein assay; settings: cattle; how it was run: as §1
T3 sequence (P56560 whole entry): T2 sequence (P56560 whole entry)
T3 sequence (P21398 whole entry): T2 sequence (P21398 whole entry)

[3] = Ratio of the kinetic parameter Kcat to the Km on substrate […] from bovine adrenals; format: tissue-based; settings: Adrenal gland
[4] = Ratio of the kinetic parameter Kcat to the Km on substrate dopamine monoamine oxidase
Monoamine oxidase [5] = biological target: T2, Monoamine oxidase; assay: Compound was evaluated as substrate for monoamine oxidase (MAO) from bovine […] and the enzymatic kinetic constant was reported as Kcat; c = Compounds displayed no trace of substrate activity even at high enzyme concentrations; format: protein assay; settings: cattle; how it was run: as §1
Monoamine oxidase [6] = biological target: T2, Monoamine oxidase; assay: Compound was evaluated as substrate for monoamine oxidase (MAO) from bovine […] and the enzymatic kinetic constant was reported as Km; c = Compounds displayed no trace of substrate activity even at high enzyme concentrations; format: protein assay; settings: cattle; how it was run: as §1
[7] = Ratio of the kinetic parameter Kcat to the Km on substrate dopamine monoamine oxidase; c = Compounds displayed no trace of substrate activity even at high enzyme concentrations
[8] = substrate: CC(N)CSc1ccc(O)cc1; assay: (§2) Compound was evaluated as substrate for Dopamine beta hydroxylase (DBH) from bovine adrenals and the enzymatic kinetic constant was reported as Km; format: tissue-based; settings: Adrenal gland
[9] = substrate: CC(N)CSc1ccccc1; assay: as §2; format: tissue-based; settings: Adrenal gland
[10] = substrate: NCCCc1ccccc1; assay: as §2; format: tissue-based; settings: Adrenal gland
[11] = substrate: NCCSc1ccc(O)cc1; assay: as §2; format: tissue-based; settings: Adrenal gland
[12] = substrate: NCCSc1ccccc1; assay: as §2; format: tissue-based; settings: Adrenal gland
[13] = substrate: NCCc1ccc(O)cc1; assay: as §2; format: tissue-based; settings: Adrenal gland
[14] = substrate: NCCc1ccccc1; assay: as §2; format: tissue-based; settings: Adrenal gland

Row | Molecule | k cat [1] [s⁻¹] | k cat (Monoamine oxidase [2]) [s⁻¹] | Km (monoamine oxidase (MAO)) [mM] | Ratio [3] [M⁻¹ s⁻¹] | Ratio [4] [M⁻¹ s⁻¹] | further results
1 | NCCc1ccccc1 [PHENETHYLAMINE] | 65 | 0.23 | 2.2 | 9300 | 100 | 
2 | CC(N)CSc1ccccc1 (racemic) | 20 |  |  | 1000 |  | k cat (Monoamine oxidase [5]): No activity; Km (Monoamine oxidase [6]): No activity; Ratio [7]: No activity
3 | NCCc1ccc(O)cc1 | 85 |  |  | 42000 |  | 
4 | NCCSc1ccccc1 | 39 | 0.43 | 0.055 | 2300 | 7300 | 
5 | CC(N)CSc1ccc(O)cc1 (racemic) | 44 |  |  | 6700 |  | k cat (Monoamine oxidase [5]): No activity; Km (Monoamine oxidase [6]): No activity; Ratio [7]: No activity
6 | NCCCc1ccccc1 | 12 | 0.17 | 0.29 | 590 | 580 | 
7 | NCCSc1ccc(O)cc1 | 36 | 0.22 | 0.049 | 8300 | 4500 | 
8 | B1 |  |  |  |  |  | Km [8]: 6.5 mM; Km [9]: 19.1 mM; Km [10]: 20.4 mM; Km [11]: 4.4 mM; Km [12]: 17.2 mM; Km [13]: 2 mM; Km [14]: 7 mM
